From ChEMBL document CHEMBL3352327, “Catechol-rhodanine derivatives: Specific and promiscuous inhibitors of Escherichia coli deoxyxylulose phosphate reductoisomerase (DXR)” (Bioorg Med Chem, 2014)
Calls of active or inactive are those of the source. No cut-off for these calls is given here.

How the values were obtained:
[1] = target: T1, 1-deoxy-D-xylulose 5-phosphate reductoisomerase (Escherichia coli K-12, UniProt P45568); assay: Inhibition of His-tagged Escherichia coli DXR pre-incubated for 2 mins before reaction initiation in presence of 160 uM NADPH in absence of 0.01% Triton X100
T1 sequence (P45568 whole entry): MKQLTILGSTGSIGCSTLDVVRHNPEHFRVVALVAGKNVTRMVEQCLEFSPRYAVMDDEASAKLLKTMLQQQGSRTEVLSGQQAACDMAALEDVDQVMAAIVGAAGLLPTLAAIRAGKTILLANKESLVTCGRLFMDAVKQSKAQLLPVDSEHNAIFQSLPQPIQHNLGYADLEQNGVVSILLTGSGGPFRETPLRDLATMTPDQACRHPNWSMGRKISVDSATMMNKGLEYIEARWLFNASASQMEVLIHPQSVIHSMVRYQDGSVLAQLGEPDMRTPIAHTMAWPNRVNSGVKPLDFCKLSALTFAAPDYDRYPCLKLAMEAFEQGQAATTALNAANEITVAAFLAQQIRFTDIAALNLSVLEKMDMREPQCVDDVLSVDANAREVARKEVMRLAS

[2] = target: T2, 1-deoxy-D-xylulose 5-phosphate reductoisomerase (Escherichia coli K-12) (UniProt P45568); assay: Inhibition of His-tagged Escherichia coli DXR at 20 uM pre-incubated for 2 mins before reaction initiation in presence of 160 uM NADPH in presence of 0.01% Triton X100
T2 sequence (whole entry): T1 sequence (P45568 whole entry)
Outline: (§1)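 His-tagged E. coli DXR at 37 °C in 50 mM Tris/HCl pH 7.5 with 3 mM MgCl2 and 2 mM DTT. Enzyme preincubated 2 min with inhibitor and 480 µM DXP, then started with NADPH (160 µM final). Run with or without 0.01% Triton X100. Final DMSO 0.4% (v/v). IC50 taken from % residual activity vs log[inhibitor]; otherwise % inhibition at 20 µM.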

[3] = target: T2, 1-deoxy-D-xylulose 5-phosphate reductoisomerase (Escherichia coli K-12); assay: Inhibition of His-tagged Escherichia coli DXR at 6 uM pre-incubated for 2 mins before reaction initiation in absence of 160 uM NADPH
Outline: (§2)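 H-DXR in 50 mM Tris/HCl pH 7.5, 3 mM MgCl2, 2 mM DTT, 37 °C. Enzyme preincubated 2 min with inhibitor at 6 µM, with or without NADPH (160 µM). Reaction started by DXP (480 µM final) to measure residual activity.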

[4] = target: T2, 1-deoxy-D-xylulose 5-phosphate reductoisomerase (Escherichia coli K-12); assay: Inhibition of His-tagged Escherichia coli DXR at 6 uM pre-incubated for 2 mins before reaction initiation in presence of 160 uM NADPH; outline: as §2
Malate dehydrogenase [5] = target: T3, Malate dehydrogenase (Thermus thermophilus, UniProt P10584); assay: Inhibition of Thermus flavus MDH pre-incubated for 4 mins before reaction initiation in presence of OAA and NAPH in absence of 0.01% Triton X100 by UV-Vis spectrophotometry
T3 sequence (P10584 whole entry): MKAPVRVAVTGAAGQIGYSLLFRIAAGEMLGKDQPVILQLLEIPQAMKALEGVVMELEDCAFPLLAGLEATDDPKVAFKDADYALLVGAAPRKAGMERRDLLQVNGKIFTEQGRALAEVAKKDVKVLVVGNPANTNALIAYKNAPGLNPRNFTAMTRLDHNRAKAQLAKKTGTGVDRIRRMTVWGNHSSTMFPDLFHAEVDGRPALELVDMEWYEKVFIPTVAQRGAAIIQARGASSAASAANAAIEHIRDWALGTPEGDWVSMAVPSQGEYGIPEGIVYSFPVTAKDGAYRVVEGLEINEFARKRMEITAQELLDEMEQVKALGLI
Outline: (§3)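 MDH in 50 mM Tris/HCl pH 7.5 at 37 °C. Preincubated 4 min with inhibitor, with or without 0.01% (w/v) Triton X100. Reaction started by successive addition of oxaloacetate (250 µM final) and NADH (160 µM final). Initial rates followed as A340 decrease. At least duplicate; 0.4% DMSO final.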

[6] = target: T4, Malate dehydrogenase (Thermus thermophilus) (UniProt P10584); assay: Inhibition of Thermus flavus MDH at 10 uM pre-incubated for 4 mins before reaction initiation in presence of OAA and NAPH in presence of 0.01% Triton X100 by UV-Vis spectrophotometry; outline: as §3
T4 sequence (whole entry): T3 sequence (P10584 whole entry)

[7] = target: T4, Malate dehydrogenase (Thermus thermophilus); assay: Inhibition of Thermus flavus MDH at 50 uM pre-incubated for 4 mins before reaction initiation in presence of OAA and NAPH in presence of 0.01% Triton X100 by UV-Vis spectrophotometry; outline: as §3
[8] = target: T2, 1-deoxy-D-xylulose 5-phosphate reductoisomerase (Escherichia coli K-12); assay: Inhibition of His-tagged Escherichia coli DXR at 10 uM pre-incubated for 2 mins before reaction initiation in presence of 160 uM NADPH
[9] = target: T2, 1-deoxy-D-xylulose 5-phosphate reductoisomerase (Escherichia coli K-12); details: 10 uM
[10] = target: T1, 1-deoxy-D-xylulose 5-phosphate reductoisomerase; assay: Inhibition of His-tagged Escherichia coli DXR pre-incubated for 2 mins before reaction initiation in presence of 160 uM NADPH in presence of 0.01% Triton X100; outline: as §1
Malate dehydrogenase [11] = target: T3, Malate dehydrogenase; assay: Inhibition of Thermus flavus MDH pre-incubated for 4 mins before reaction initiation in presence of OAA and NAPH in presence of 0.01% Triton X100 by UV-Vis spectrophotometry; outline: as §3
[12] = Lipophilicity, log P of the compound; type: physicochemical; details: octanol/water
[13] = target: T1, 1-deoxy-D-xylulose 5-phosphate reductoisomerase
[14] = target: T2, 1-deoxy-D-xylulose 5-phosphate reductoisomerase (Escherichia coli K-12); details: 1 to 8 uM
Escherichia coli [15] = assay: Antimicrobial activity against Escherichia coli XL1 Blue at 400 nmol/4 uL by paper disc diffusion method; type: functional
Outline: (§4)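 Paper disc diffusion on E. coli XL1 Blue. Discs impregnated with compound dissolved in DMSO (4 µL): 400 nmol in the initial screen, then 200 to 800 nmol. Read-out is the diameter of the growth inhibition zone (mm).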

Escherichia coli [16] = assay: Antimicrobial activity against Escherichia coli XL1 Blue at 800 nmol/4 uL by paper disc diffusion method; type: functional; outline: as §4
[17] = target: T2, 1-deoxy-D-xylulose 5-phosphate reductoisomerase (Escherichia coli K-12); assay: Inhibition of His-tagged Escherichia coli DXR at 20 uM pre-incubated for 2 mins before reaction initiation in presence of 160 uM NADPH in absence of 0.01% Triton X100; outline: as §1
[18] = target: T4, Malate dehydrogenase (Thermus thermophilus); assay: Inhibition of Thermus flavus MDH at 50 uM pre-incubated for 4 mins before reaction initiation in presence of OAA and NAPH in absence of 0.01% Triton X100 by UV-Vis spectrophotometry; outline: as §3

Compound	IC50 [1]	inhibition [2]	inhibition [3]	inhibition [4]	IC50 (Malate dehydrogenase [5])	inhibition [6]	inhibition [7]	other results
Cc1ccc(Oc2ccc(NC(=O)CN3C(=O)/C(=C/c4cccc(O)c4O)SC3=S)cc2)cc1	3.6 µM	< 5%	60%	38%	1 µM	< 5%		
O=C(CN1C(=O)/C(=C/c2ccc(O)cc2O)SC1=S)Nc1ccc(Oc2ccc(Cl)cc2)cc1	58 µM				1.3 µM	< 5%		
O=C(CN1C(=O)/C(=C/c2ccc(O)c(O)c2)SC1=S)Nc1ccc(Oc2ccc(Cl)cc2)cc1	3.2 µM	< 5%	64%	41%	0.5 µM		< 5%	
O=C(CN1C(=O)/C(=C/c2cccc(O)c2O)SC1=S)Nc1ccc(Oc2ccc(Cl)cc2)cc1	3.3 µM	< 5%	63%	43%	0.7 µM	< 5%		
Cc1ccc(Oc2ccc(NC(=O)CN3C(=O)/C(=C/c4ccc(O)c(O)c4)SC3=S)cc2)cc1	4.1 µM	10%	38%	30%	0.4 µM		< 5%	inhibition [8]: 53%; inhibition [9]: < 5%
O=C(O)CN1C(=O)/C(=C/c2ccc(O)c(O)c2)SC1=S	3.1 µM		61%	41%	4.7 µM			IC50 [10]: 4.4 µM; IC50 (Malate dehydrogenase [11]): 15 µM; logP [12]: 1; Ki [13]: 7.7 µM; alphaKi [14]: 3 µM
O=C(CN1C(=O)/C(=C/c2ccc(O)c(O)c2)SC1=S)NO	3.8 µM		70%	29%	3.4 µM		53%	IC50 [10]: 6.1 µM; inhibition zone (IZ) (Escherichia coli [15]): 14 mm; inhibition zone (IZ) (Escherichia coli [16]): 20 mm; logP [12]: 1.8; inhibition [14]: Active
O=C(O)CN1C(=O)/C(=C/c2ccccc2)SC1=S								inhibition [17]: < 5%; inhibition [18]: < 5%
